Measurements taken from ChEMBL document CHEMBL5038630 (J Med Chem, 2022).
Activity calls are given as the source filed them. The rule behind the calls is not given here.

Tests used:
[1] = target: Glutamate NMDA receptor; Grin1/Grin2a (Rattus norvegicus, UniProt P35439+Q00959); assay: Agonist activity at rat GluN1/GluN2A NMDA receptor expressed in Xenopus oocytes measured after 4 days in presence of L-glutamte by two-electrode voltage-clamp recording assay; assay type: cell-based, Oocyte
Procedure, shortened: (§1)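 Rat GluN1 plus GluN2A or GluN2B cRNA (1:2) in Xenopus oocytes. TEVC at −40 mV, room temperature, 2–4 days post-injection. Bath: 90 mM NaCl, 1 mM KCl, 10 mM HEPES, 0.5 mM BaCl2, 0.01 mM EDTA, pH 7.4. Oocytes were BAPTA-injected before recording. Agonist applied with 300 μM L-Glu throughout. NR means <5% response at the stated concentration. 3–14 oocytes.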

[2] = target: Glutamate NMDA receptor; Grin1/Grin2c (Rattus norvegicus, UniProt P35439+Q00961); assay: Agonist activity at rat GluN1/GluN2C NMDA receptor expressed in Xenopus oocytes measured after 4 days in presence of L-glutamte by two-electrode voltage-clamp recording assay; assay type: cell-based, Oocyte
Procedure, shortened: (§2)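 Xenopus oocytes were injected with rat GluN1 and GluN2C or GluN2D cRNA (1:2) and recorded by TEVC 2–4 days later at −40 mV, room temperature, pH 7.4 HEPES/NaCl/BaCl2 saline. Concentration-response with 300 μM L-Glu present. NR means <5% response at the concentration given. DMSO ≤0.5%. 3–14 oocytes.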

[3] = target: Ionotropic glutamate receptor NMDA 1/2D (Rattus norvegicus, UniProt P35439+Q62645); assay: Agonist activity at rat GluN1/GluN2D NMDA receptor expressed in Xenopus oocytes measured after 4 days in presence of L-glutamte by two-electrode voltage-clamp recording assay; assay type: cell-based, Oocyte; procedure, shortened: as §2
[4] = target: Glutamate NMDA receptor; Grin1/Grin2c (Rattus norvegicus) (UniProt P35439+Q00961); assay: Agonist activity at rat GluN1/GluN2C NMDA receptor expressed in Xenopus oocytes assessed as maximal relative efficacy measured after 4 days in presence of L-glutamte by two-electrode voltage-clamp recording assay relative to glycine; assay type: cell-based; conditions: Oocyte, time 4.0 day
Procedure, shortened: as §2, with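 “present. […]” for “present.”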

[5] = target: T1, Ionotropic glutamate receptor NMDA 1/2D (Rattus norvegicus) (UniProt P35439+Q62645); assay: Agonist activity at rat GluN1/GluN2D NMDA receptor expressed in Xenopus oocytes assessed as maximal relative efficacy measured after 4 days in presence of L-glutamte by two-electrode voltage-clamp recording assay relative to glycine; assay type: cell-based; conditions: Oocyte, time 4.0 day
Procedure, shortened: as §2, with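 “present. […]” for “present.”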

[6] = target: T2, Glutamate NMDA receptor; Grin1/Grin2a (Rattus norvegicus) (UniProt P35439+Q00959); assay: Agonist activity at rat GluN1/GluN2A NMDA receptor expressed in Xenopus oocytes assessed as maximal relative efficacy measured after 4 days in presence of L-glutamte by two-electrode voltage-clamp recording assay relative to glycine; assay type: cell-based; conditions: Oocyte, time 4.0 day
Procedure, shortened: as §1, with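 “throughout. […]” for “throughout.”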

[7] = target: T3, Glutamate NMDA receptor; Grin1/Grin2b (Rattus norvegicus) (UniProt P35439+Q00960); assay: Agonist activity at rat GluN1/GluN2B NMDA receptor expressed in Xenopus oocytes assessed as maximal relative efficacy measured at 300 uM after 4 days in presence of L-glutamte by two-electrode voltage-clamp recording assay relative to glycine; assay type: cell-based; conditions: Oocyte, time 4.0 day
Procedure, shortened: as §1, with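 “throughout. […]” for “throughout.”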

[8] = target: T2, Glutamate NMDA receptor; Grin1/Grin2a (Rattus norvegicus); assay: Agonist activity at rat GluN1/GluN2A NMDA receptor expressed in Xenopus oocytes assessed as maximal relative efficacy measured at 300 uM after 4 days in presence of L-glutamte by two-electrode voltage-clamp recording assay relative to glycine; assay type: cell-based; conditions: Oocyte, time 4.0 day
Procedure, shortened: as §1, with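 “throughout. […]” for “throughout.”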

[9] = target: T3, Glutamate NMDA receptor; Grin1/Grin2b (Rattus norvegicus); assay: Agonist activity at rat GluN1/GluN2B NMDA receptor expressed in Xenopus oocytes assessed as maximal relative efficacy measured after 4 days in presence of L-glutamte by two-electrode voltage-clamp recording assay relative to glycine; assay type: cell-based; conditions: Oocyte, filed as agonist, time 4.0 day
Procedure, shortened: as §1, with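 “throughout. […]” for “throughout.”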

[10] = target: T3, Glutamate NMDA receptor; Grin1/Grin2b (Rattus norvegicus); assay: Agonist activity at rat GluN1/GluN2B NMDA receptor expressed in Xenopus oocytes assessed as maximal relative efficacy measured at 100 uM after 4 days in presence of L-glutamte by two-electrode voltage-clamp recording assay relative to glycine; assay type: cell-based; conditions: Oocyte, time 4.0 day
Procedure, shortened: as §1, with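 “throughout. […]” for “throughout.”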

[11] = target: T1, Ionotropic glutamate receptor NMDA 1/2D (Rattus norvegicus); assay: Agonist activity at rat GluN1/GluN2D NMDA receptor expressed in Xenopus oocytes assessed as maximal relative efficacy measured at 100 uM after 4 days in presence of L-glutamte by two-electrode voltage-clamp recording assay relative to glycine; assay type: cell-based; conditions: Oocyte, time 4.0 day
Procedure, shortened: as §2, with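 “present. […]” for “present.”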

Oocyte [12] = assay: Agonist activity at mutant GluN1 F484A/T518 mutant//GluN3B NMDA receptor (unknown origin) expressed in Xenopus oocytes measured after 4 days in presence of glycine by two-electrode voltage-clamp recording assay; assay type: cell-based; conditions: Homo sapiens, time 4.0 day
[13] = target: Glutamate NMDA receptor; Grin1/Grin2b (Rattus norvegicus, UniProt P35439+Q00960); assay: Agonist activity at rat GluN1/GluN2B NMDA receptor expressed in Xenopus oocytes measured after 4 days in presence of L-glutamte by two-electrode voltage-clamp recording assay; assay type: cell-based, Oocyte; procedure, shortened: as §1
Oocyte [14] = assay: Agonist activity at recombinant GluN1a/GluN2B NMDA receptor (unknown origin) expressed in Xenopus oocytes assessed as inhibition of glycine-induced activation of current measured at 10 uM after 4 days in presence of L-glutamte by two-electrode voltage-clamp recording assay; assay type: cell-based; conditions: Homo sapiens, filed as agonist, time 4.0 day
Procedure, shortened: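 Oocytes expressing GluN1/2B were BAPTA-injected and held under two-electrode voltage clamp in continuous 300 μM L-Glu. […] Values are mean ± SEM from 12 oocytes.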

[15] = Binding affinity at recombinant GluN1a/GluN2B NMDA receptor (unknown origin) expressed in Xenopus oocytes measured after 4 days in presence of L-glutamte by two-electrode voltage-clamp recording assay; assay type: cell-based, Homo sapiens; conditions: oocyte
Oocyte [16] = assay: Agonist activity at mutant GluN1 F484A/T518 mutant//GluN3A NMDA receptor (unknown origin) expressed in Xenopus oocytes measured after 4 days in presence of glycine by two-electrode voltage-clamp recording assay; assay type: cell-based; conditions: Homo sapiens, time 4.0 day
[17] = target: T1, Ionotropic glutamate receptor NMDA 1/2D (Rattus norvegicus); assay: Agonist activity at rat GluN1/GluN2D NMDA receptor expressed in Xenopus oocytes assessed as maximal relative efficacy measured at 30 uM after 4 days in presence of L-glutamte by two-electrode voltage-clamp recording assay relative to glycine; assay type: cell-based; conditions: Oocyte, time 4.0 day
Procedure, shortened: as §2, with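 “present. […]” for “present.”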

[18] = target: T2, Glutamate NMDA receptor; Grin1/Grin2a (Rattus norvegicus); assay: Agonist activity at rat GluN1/GluN2A NMDA receptor expressed in Xenopus oocytes assessed as maximal relative efficacy measured at 30 uM after 4 days in presence of L-glutamte by two-electrode voltage-clamp recording assay relative to glycine; assay type: cell-based; conditions: Oocyte, time 4.0 day
Procedure, shortened: as §1, with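 “throughout. […]” for “throughout.”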

[19] = target: T3, Glutamate NMDA receptor; Grin1/Grin2b (Rattus norvegicus); assay: Agonist activity at rat GluN1/GluN2B NMDA receptor expressed in Xenopus oocytes assessed as maximal relative efficacy measured at 30 uM after 4 days in presence of L-glutamte by two-electrode voltage-clamp recording assay relative to glycine; assay type: cell-based; conditions: Oocyte, time 4.0 day
Procedure, shortened: as §1, with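 “throughout. […]” for “throughout.”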

[20] = target: T1, Ionotropic glutamate receptor NMDA 1/2D (Rattus norvegicus); assay: Agonist activity at rat GluN1/GluN2D NMDA receptor expressed in Xenopus oocytes assessed as maximal relative efficacy measured at 300 uM after 4 days in presence of L-glutamte by two-electrode voltage-clamp recording assay relative to glycine; assay type: cell-based; conditions: Oocyte, time 4.0 day
Procedure, shortened: as §2, with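 “present. […]” for “present.”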

[21] = target: T3, Glutamate NMDA receptor; Grin1/Grin2b (Rattus norvegicus); assay: Agonist activity at rat GluN1/GluN2B NMDA receptor expressed in Xenopus oocytes assessed as maximal relative efficacy measured at 10 uM after 4 days in presence of L-glutamte by two-electrode voltage-clamp recording assay relative to glycine; assay type: cell-based; conditions: Oocyte, time 4.0 day
Procedure, shortened: as §1, with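 “throughout. […]” for “throughout.”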

Row | SMILES | EC50 [1] [µM] | EC50 [2] [µM] | EC50 [3] [µM] | Rmax [4] [%] | Rmax [5] [%] | Rmax [6] [%] | Rmax [7] [%] | Rmax ([4]; filed as agonist) [%] | Rmax [10] [%] | other results
1 | N[C@H](CNC(=O)c1ccc(-c2cccc(C(F)(F)F)c2)o1)C(=O)O | 6.6 | 1.8 | 7.7 | 36 | 35 | 17 | < 5 |  |  | 
2 | N[C@H](CNC(=O)c1ccc(-c2ccccc2OCc2ccccc2)o1)C(=O)O |  | 4 |  |  |  |  | < 5 | 157 |  | Rmax [8]: < 5%
3 | N[C@H](CO)C(=O)O |  |  |  |  |  |  |  | 111 |  | Rmax [9]: 100%; Rmax ([5]; filed as agonist): 93%; Rmax ([6]; filed as agonist): 96%
4 | N[C@H](CNC(=O)c1ccc(-c2ccccc2/C=C/c2ccccc2)o1)C(=O)O |  | 5.8 |  | 16 |  |  |  |  |  | Rmax [17]: < 5%; Rmax [18]: < 5%; Rmax [19]: < 5%
5 | N[C@H](CNC(=O)c1ccc(-c2cccc3c2OCCO3)o1)C(=O)O |  | 3.9 |  | 17 |  |  | < 5 |  |  | 
6 | N[C@H](CNC(=O)c1ccc(-c2ccc(Cl)c(Cl)c2)o1)C(=O)O | 23 | 4.2 | 31 |  | 24 | 20 | < 5 | 74 |  | 
7 | CN(C)S(=O)(=O)c1ccccc1-c1ccc(C(=O)NC[C@@H](N)C(=O)O)o1 | 10 | 4.8 |  |  |  | 22 | < 5 | 119 |  | Rmax [20]: < 5%
8 | N[C@H](CNC(=O)c1ccc(-c2ccccc2)o1)C(=O)O | 4.8 | 2.9 | 4.3 |  | 16 | 22 | < 5 | 77 |  | 

More lines, in order of falling EC50 [2], values ahead:

Row | EC50 [1] [µM] | EC50 [2] [µM] | EC50 [3] [µM] | Rmax [4] [%] | Rmax [5] [%] | Rmax [6] [%] | Rmax [7] [%] | Rmax ([4]; filed as agonist) [%] | Rmax [10] [%] | SMILES | other results
9 | 4.3 | 1.7 |  |  |  | 14 |  | 44 | < 5 | N[C@H](CNC(=O)c1ccc(-c2ccc(Cl)cc2)o1)C(=O)O | Rmax [11]: < 5%
10 | 3.1 | 1.6 | 3.2 |  | 11 | 32 | < 5 | 114 |  | COCc1ccccc1-c1ccc(C(=O)NC[C@@H](N)C(=O)O)o1 | 
11 |  | 1.3 |  | 26 |  |  |  |  | < 5 | COc1ccc(-c2ccc(C(=O)NC[C@@H](N)C(=O)O)o2)cc1 | Rmax [11]: < 5%
12 | 4.9 | 1.3 | 5 |  | 38 | 27 | < 5 | 68 |  | N[C@H](CNC(=O)c1ccc(-c2cccc(Cl)c2)o1)C(=O)O | 
13 |  | 0.75 |  | 22 |  |  |  |  | < 5 | N[C@H](CNC(=O)c1ccc(-c2ccccc2/C=C/c2cccc(F)c2)o1)C(=O)O | 
14 | 0.22 | 0.14 | 0.26 |  | 17 |  |  | 103 |  | Cc1ccccc1-c1ccc(C(=O)NC[C@@H](N)C(=O)O)o1 | Rmax [21]: < 5%; Rmax ([6]; filed as agonist): 58%
15 | 0.26 | 0.12 | 0.27 |  | 11 | 38 | < 5 | 70 |  | N[C@H](CNC(=O)c1ccc(-c2ccccc2Cl)o1)C(=O)O | 
16 | 0.18 | 0.11 | 0.23 |  | 12 | 29 | < 5 | 53 |  | N[C@H](CNC(=O)c1ccc(-c2cccc3ccccc23)o1)C(=O)O | 
17 |  | 0.074 |  | 28 |  |  |  |  | < 5 | N[C@H](CNC(=O)c1ccc(-c2ccc(Cl)cc2[N+](=O)[O-])o1)C(=O)O | inhibition (Oocyte [12]): inactive; IC50 [13]: 10 µM; inhibition (Oocyte [14]): 57%; Rmax [11]: < 5%; Ki [15]: 0.1 µM; inhibition (Oocyte [16]): inactive
18 | 0.13 | 0.04 |  | 36 |  | 24 |  |  | < 5 | N[C@H](CNC(=O)c1ccc(-c2ccccc2C(F)(F)F)o1)C(=O)O | Rmax [11]: < 5%
19 | 0.053 | 0.036 | 0.08 |  | 9 | 34 |  | 49 | < 5 | N[C@H](CNC(=O)c1ccc(-c2ccccc2Br)o1)C(=O)O | 
